Assay results reported in ChEMBL document CHEMBL4689842, “EUbOPEN Chemogenomics Library wave 1” (2021).

Test system: Fibroblast
Assay: Multiplex assay against human fibroblast
Type: toxicity, cell-based
Summary of the method: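 Values for tubulin, mitochondrial-mass and membrane-permeability phenotypes are per cents of cells with healthy nuclei. These cells were identified by CellPathfinder machine-learning gating of live cells that had been stained at seeding with Hoechst33342, BioTracker Green Microtubule Cytoskeleton Dye, MitoTracker Red and Annexin V Alexa Fluor 680 and imaged on a CQ1 microscope at 37°C and 5% CO2 after compound addition. The gating first set Hoechst high-intensity objects apart from normal cells, then split normal cells into healthy, pyknosed or fragmented nuclei, and pyknosed cells into mitotic or apoptotic.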

[1] = 12 h, 0 µM, compound concentration 0 uM, replicate 1
[2] = 12 h, 0 µM, compound concentration 0 uM, replicate 2
[3] = 12 h, 1 µM, compound concentration 1 uM, replicate 1
[4] = 12 h, 1 µM, compound concentration 1 uM, replicate 2
[5] = 24 h, 0 µM, compound concentration 0 uM, replicate 1
[6] = 24 h, 0 µM, compound concentration 0 uM, replicate 2
[7] = 24 h, 1 µM, compound concentration 1 uM, replicate 1
[8] = 24 h, 1 µM, compound concentration 1 uM, replicate 2

CCNc1cc(N[C@H]2CC[C@H](O)CC2)nc(Nc2ccc3c(ccn3Cc3ccccc3)c2)n1
Population Apoptotic (%) [1]: 55%
Population Fragmented Nuclei (%) [1]: 24%
Population Healthy Nuclei (%) [1]: 52%
Population Hoechst High Intensity Objects (%) [1]: 26%
Population Membrane Permeable-Phenotype (%) [1]: 0%
Population Mitotic Cells (%) [1]: 44%
Population Normal (%) [1]: 73%
Population Pyknosed Nuclei (%) [1]: 22%
Population Tubulin-Different-Phenotype (%) [1]: 38%
Total Cell Count [1]: 280
Population Apoptotic (%) [2]: 60%
Population Fragmented Nuclei (%) [2]: 40%
Population Healthy Nuclei (%) [2]: 48%
Population Hoechst High Intensity Objects (%) [2]: 47%
Population Membrane Permeable-Phenotype (%) [2]: 4%
Population Mitochondria Different-Phenotype (%) [2]: 41%
Population Mitotic Cells (%) [2]: 40%
Population Normal (%) [2]: 52%
Population Pyknosed Nuclei (%) [2]: 10%
Population Tubulin-Different-Phenotype (%) [2]: 41%
Total Cell Count [2]: 94
Population Apoptotic (%) [3]: 76%
Population Fragmented Nuclei (%) [3]: 45%
Population Healthy Nuclei (%) [3]: 47%
Population Hoechst High Intensity Objects (%) [3]: 20%
Population Membrane Permeable-Phenotype (%) [3]: 2%
Population Mitochondria Different-Phenotype (%) [3]: 11%
Population Mitotic Cells (%) [3]: 23%
Population Normal (%) [3]: 79%
Population Pyknosed Nuclei (%) [3]: 7%
Population Tubulin-Different-Phenotype (%) [3]: 12%
Total Cell Count [3]: 286
Population Apoptotic (%) [4]: 66%
Population Fragmented Nuclei (%) [4]: 67%
Population Healthy Nuclei (%) [4]: 29%
Population Hoechst High Intensity Objects (%) [4]: 50%
Population Membrane Permeable-Phenotype (%) [4]: 8%
Population Mitochondria Different-Phenotype (%) [4]: 17%
Population Mitotic Cells (%) [4]: 33%
Population Normal (%) [4]: 49%
Population Pyknosed Nuclei (%) [4]: 3%
Population Tubulin-Different-Phenotype (%) [4]: 34%
Total Cell Count [4]: 160
Population Apoptotic (%) [5]: 71%
Population Fragmented Nuclei (%) [5]: 21%
Population Healthy Nuclei (%) [5]: 45%
Population Hoechst High Intensity Objects (%) [5]: 38%
Population Mitochondria Different-Phenotype (%) [5]: 65%
Population Mitotic Cells (%) [5]: 28%
Population Normal (%) [5]: 61%
Population Pyknosed Nuclei (%) [5]: 32%
Population Tubulin-Different-Phenotype (%) [5]: 50%
Total Cell Count [5]: 257
Population Apoptotic (%) [6]: 90%
Population Fragmented Nuclei (%) [6]: 60%
Population Healthy Nuclei (%) [6]: 21%
Population Hoechst High Intensity Objects (%) [6]: 40%
Population Membrane Permeable-Phenotype (%) [6]: 0%
Population Mitochondria Different-Phenotype (%) [6]: 83%
Population Mitotic Cells (%) [6]: 10%
Population Normal (%) [6]: 59%
Population Pyknosed Nuclei (%) [6]: 18%
Population Tubulin-Different-Phenotype (%) [6]: 33%
Total Cell Count [6]: 92
Population Apoptotic (%) [7]: 76%
Population Fragmented Nuclei (%) [7]: 45%
Population Healthy Nuclei (%) [7]: 44%
Population Hoechst High Intensity Objects (%) [7]: 21%
Population Membrane Permeable-Phenotype (%) [7]: 0%
Population Mitochondria Different-Phenotype (%) [7]: 10%
Population Mitotic Cells (%) [7]: 24%
Population Normal (%) [7]: 78%
Population Pyknosed Nuclei (%) [7]: 10%
Population Tubulin-Different-Phenotype (%) [7]: 10%
Total Cell Count [7]: 313
Population Apoptotic (%) [8]: 100%
Population Fragmented Nuclei (%) [8]: 58%
Population Healthy Nuclei (%) [8]: 40%
Population Hoechst High Intensity Objects (%) [8]: 53%
Population Membrane Permeable-Phenotype (%) [8]: 3%
Population Mitochondria Different-Phenotype (%) [8]: 50%
Population Mitotic Cells (%) [8]: 0%
Population Normal (%) [8]: 46%
Population Pyknosed Nuclei (%) [8]: 1%
Population Tubulin-Different-Phenotype (%) [8]: 53%
Total Cell Count [8]: 152
